Experimental data as given in ChEMBL document CHEMBL1926550, “Synthesis and antibacterial activity of naphthyridone derivatives containing mono/difluoro-methyloxime pyrrolidine scaffolds” (2012).
Values after ≈ are worked out from the molar mass of the structure shown.

Legend:
Type in all cases: functional
[1] = system: Escherichia coli; assay: Antibacterial activity against Escherichia coli 10-1 after 18 hrs by two fold serial dilution method; conditions: 10-1, 18 h
In short: (§1)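 Agar two-fold serial dilution in melted Mueller-Hinton agar, final concentrations 128 down to 0.008 μg/mL. Plates inoculated with 10⁴ cfu and incubated at 35 °C for 18 h. MIC taken as the lowest concentration giving no visible growth on the plate.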

[2] = system: Escherichia coli; assay: Antibacterial activity against Escherichia coli 10-2 after 18 hrs by two fold serial dilution method; conditions: 10-2, 18 h; in short: as §1
[3] = system: Escherichia coli; assay: Antibacterial activity against Escherichia coli 10-3 after 18 hrs by two fold serial dilution method; conditions: 10-3, 18 h; in short: as §1
[4] = system: Klebsiella pneumoniae; assay: Antibacterial activity against Klebsiella pneumoniae 09-2 after 18 hrs by two fold serial dilution method; conditions: 09-2, 18 h; in short: as §1
[5] = system: Klebsiella pneumoniae; assay: Antibacterial activity against Klebsiella pneumoniae 10-1 after 18 hrs by two fold serial dilution method; conditions: 10-1, 18 h; in short: as §1
[6] = system: Klebsiella pneumoniae; assay: Antibacterial activity against Klebsiella pneumoniae 10-3 after 18 hrs by two fold serial dilution method; conditions: 10-3, 18 h; in short: as §1
[7] = system: Pseudomonas aeruginosa; assay: Antibacterial activity against Pseudomonas aeruginosa ATCC 27853 after 18 hrs by two fold serial dilution method; conditions: ATCC 27853, 18 h; in short: as §1
[8] = system: Pseudomonas aeruginosa; assay: Antibacterial activity against Pseudomonas aeruginosa 10-1 after 18 hrs by two fold serial dilution method; conditions: 10-1, 18 h; in short: as §1
[9] = system: Pseudomonas aeruginosa; assay: Antibacterial activity against Pseudomonas aeruginosa 10-2 after 18 hrs by two fold serial dilution method; conditions: 10-2, 18 h; in short: as §1
[10] = system: Pseudomonas aeruginosa; assay: Antibacterial activity against Pseudomonas aeruginosa 10-3 after 18 hrs by two fold serial dilution method; conditions: 10-3, 18 h; in short: as §1
[11] = system: Enterococcus faecium; assay: Antibacterial activity against Enterococcus faecium 09-1 after 18 hrs by two fold serial dilution method; conditions: 09-1, 18 h; in short: as §1
[12] = system: Staphylococcus aureus; assay: Antibacterial activity against Staphylococcus aureus ATCC 25923 after 18 hrs by two fold serial dilution method; conditions: ATCC 25923, 18 h; in short: as §1
[13] = system: Staphylococcus aureus; assay: Antibacterial activity against methicillin-resistant Staphylococcus aureus 10-1 after 18 hrs by two fold serial dilution method; conditions: 10-1, 18 h
In short: (§2)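 Agar two-fold serial dilution in melted Mueller-Hinton agar, 128 to 0.008 μg/mL. Plates inoculated with 10⁴ cfu, incubated 35 °C for 18 h. MIC taken as lowest concentration giving no visible growth on the plate.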

[14] = system: Staphylococcus aureus; assay: Antibacterial activity against methicillin-resistant Staphylococcus aureus 10-2 after 18 hrs by two fold serial dilution method; conditions: 10-2, 18 h; in short: as §2
[15] = system: Staphylococcus aureus; assay: Antibacterial activity against methicillin-resistant Staphylococcus aureus 10-3 after 18 hrs by two fold serial dilution method; conditions: 10-3, 18 h; in short: as §2
[16] = system: Staphylococcus aureus; assay: Antibacterial activity against methicillin-resistant Staphylococcus aureus 10-4 after 18 hrs by two fold serial dilution method; conditions: 10-4, 18 h; in short: as §2
[17] = system: Staphylococcus aureus; assay: Antibacterial activity against methicillin-sensitive Staphylococcus aureus 10-1 after 18 hrs by two fold serial dilution method; conditions: 10-1, 18 h; in short: as §1
[18] = system: Staphylococcus aureus; assay: Antibacterial activity against methicillin-sensitive Staphylococcus aureus 10-2 after 18 hrs by two fold serial dilution method; conditions: 10-2, 18 h; in short: as §1
[19] = system: Staphylococcus aureus; assay: Antibacterial activity against methicillin-sensitive Staphylococcus aureus 10-3 after 18 hrs by two fold serial dilution method; conditions: 10-3, 18 h; in short: as §1
[20] = system: Staphylococcus aureus; assay: Antibacterial activity against methicillin-sensitive Staphylococcus aureus 10-4 after 18 hrs by two fold serial dilution method; conditions: 10-4, 18 h; in short: as §1
[21] = system: Staphylococcus aureus; assay: Antibacterial activity against methicillin-sensitive Staphylococcus aureus 10-5 after 18 hrs by two fold serial dilution method; conditions: 10-5, 18 h; in short: as §1
[22] = system: Staphylococcus aureus; assay: Antibacterial activity against methicillin-sensitive Staphylococcus aureus 10-6 after 18 hrs by two fold serial dilution method; conditions: 10-6, 18 h; in short: as §1
[23] = system: Staphylococcus epidermidis; assay: Antibacterial activity against methicillin-resistant Staphylococcus epidermidis 10-1 after 18 hrs by two fold serial dilution method; conditions: 10-1, 18 h; in short: as §2
[24] = system: Staphylococcus epidermidis; assay: Antibacterial activity against methicillin-resistant Staphylococcus epidermidis 10-2 after 18 hrs by two fold serial dilution method; conditions: 10-2, 18 h; in short: as §2
[25] = system: Staphylococcus epidermidis; assay: Antibacterial activity against methicillin-sensitive Staphylococcus epidermidis 10-1 after 18 hrs by two fold serial dilution method; conditions: 10-1, 18 h; in short: as §1
[26] = system: Staphylococcus epidermidis; assay: Antibacterial activity against methicillin-sensitive Staphylococcus epidermidis 10-2 after 18 hrs by two fold serial dilution method; conditions: 10-2, 18 h; in short: as §1
[27] = system: Streptococcus pneumoniae; assay: Antibacterial activity against Streptococcus pneumoniae 10-1 after 18 hrs by two fold serial dilution method; conditions: 10-1, 18 h; in short: as §1
[28] = system: Enterococcus faecium; assay: Antibacterial activity against Enterococcus faecium 09-2 after 18 hrs by two fold serial dilution method; conditions: 09-2, 18 h; in short: as §1
[29] = system: Enterococcus faecium; assay: Antibacterial activity against Enterococcus faecium 09-3 after 18 hrs by two fold serial dilution method; conditions: 09-3, 18 h; in short: as §1
[30] = system: Enterococcus faecium; assay: Antibacterial activity against Enterococcus faecium 09-4 after 18 hrs by two fold serial dilution method; conditions: 09-4, 18 h; in short: as §1
[31] = system: Enterococcus faecium; assay: Antibacterial activity against Enterococcus faecium 09-5 after 18 hrs by two fold serial dilution method; conditions: 09-5, 18 h; in short: as §1
[32] = system: Enterococcus faecium; assay: Antibacterial activity against Enterococcus faecium 09-6 after 18 hrs by two fold serial dilution method; conditions: 09-6, 18 h; in short: as §1
[33] = system: Enterococcus faecalis; assay: Antibacterial activity against Enterococcus faecalis 09-1 after 18 hrs by two fold serial dilution method; conditions: 09-1, 18 h; in short: as §1
[34] = system: Enterococcus faecalis; assay: Antibacterial activity against Enterococcus faecalis 09-2 after 18 hrs by two fold serial dilution method; conditions: 09-2, 18 h; in short: as §1
[35] = system: Escherichia coli; assay: Antibacterial activity against Escherichia coli ATCC 25922 after 18 hrs by two fold serial dilution method; conditions: ATCC 25922, 18 h; in short: as §1
[36] = system: Escherichia coli; assay: Antibacterial activity against Escherichia coli 09-1 after 18 hrs by two fold serial dilution method; conditions: 09-1, 18 h; in short: as §1
[37] = system: Escherichia coli; assay: Antibacterial activity against Escherichia coli 09-2 after 18 hrs by two fold serial dilution method; conditions: 09-2, 18 h; in short: as §1
[38] = system: Escherichia coli; assay: Antibacterial activity against Escherichia coli 09-3 after 18 hrs by two fold serial dilution method; conditions: 09-3, 18 h; in short: as §1

Structure (SMILES) | MIC [1] | MIC [2] | MIC [3] | MIC [4] | MIC [5] | MIC [6] | MIC [7] | MIC [8] | MIC [9] | MIC [10] | MIC [11] | MIC [12] | MIC [13] | MIC [14] | MIC [15] | MIC [16] | MIC [17] | MIC [18] | MIC [19] | MIC [20] | other results
NCC1CN(c2ccc3c(=O)c(C(=O)O)cn(C4CC4)c3n2)C/C1=N\OCF (racemic) | > 128 µg/mL | 4 µg/mL (≈ 10.3 µM) | > 128 µg/mL | > 128 µg/mL | 0.5 µg/mL (≈ 1.28 µM) | 4 µg/mL (≈ 10.3 µM) | 4 µg/mL (≈ 10.3 µM) | 2 µg/mL (≈ 5.14 µM) | > 128 µg/mL | 32 µg/mL (≈ 82.2 µM) | 64 µg/mL (≈ 164 µM) | 0.25 µg/mL (≈ 0.642 µM) | > 128 µg/mL | 64 µg/mL (≈ 164 µM) | > 128 µg/mL | > 128 µg/mL | 0.03 µg/mL (≈ 0.077 µM) | 128 µg/mL (≈ 329 µM) | 0.25 µg/mL (≈ 0.642 µM) | 0.25 µg/mL (≈ 0.642 µM) | MIC [21]: 0.125 µg/mL (≈ 0.321 µM); MIC [22]: 0.125 µg/mL (≈ 0.321 µM); MIC [23]: 32 µg/mL (≈ 82.2 µM); MIC [24]: 64 µg/mL (≈ 164 µM); MIC [25]: 16 µg/mL (≈ 41.1 µM); MIC [26]: 32 µg/mL (≈ 82.2 µM); MIC [27]: 0.25 µg/mL (≈ 0.642 µM); MIC [28]: 64 µg/mL (≈ 164 µM); MIC [29]: 64 µg/mL (≈ 164 µM); MIC [30]: 2 µg/mL (≈ 5.14 µM); MIC [31]: 16 µg/mL (≈ 41.1 µM); MIC [32]: 1 µg/mL (≈ 2.57 µM); MIC [33]: 64 µg/mL (≈ 164 µM); MIC [34]: 64 µg/mL (≈ 164 µM); MIC [35]: 0.06 µg/mL (≈ 0.154 µM); MIC [36]: > 128 µg/mL; MIC [37]: > 128 µg/mL; MIC [38]: > 128 µg/mL
NCC1CN(c2nc3c(cc2F)c(=O)c(C(=O)O)cn3-c2ccc(F)cc2F)C/C1=N\OCF (racemic) | 128 µg/mL (≈ 267 µM) | 4 µg/mL (≈ 8.34 µM) | 32 µg/mL (≈ 66.8 µM) | > 128 µg/mL | 0.5 µg/mL (≈ 1.04 µM) | 4 µg/mL (≈ 8.34 µM) | 16 µg/mL (≈ 33.4 µM) | 4 µg/mL (≈ 8.34 µM) | > 128 µg/mL | 32 µg/mL (≈ 66.8 µM) | 64 µg/mL (≈ 134 µM) | 0.25 µg/mL (≈ 0.521 µM) | 64 µg/mL (≈ 134 µM) | 16 µg/mL (≈ 33.4 µM) | 64 µg/mL (≈ 134 µM) | 64 µg/mL (≈ 134 µM) | 0.06 µg/mL (≈ 0.125 µM) | 4 µg/mL (≈ 8.34 µM) | 0.125 µg/mL (≈ 0.261 µM) | 0.125 µg/mL (≈ 0.261 µM) | MIC [21]: 0.125 µg/mL (≈ 0.261 µM); MIC [22]: 0.125 µg/mL (≈ 0.261 µM); MIC [23]: 4 µg/mL (≈ 8.34 µM); MIC [24]: 8 µg/mL (≈ 16.7 µM); MIC [25]: 32 µg/mL (≈ 66.8 µM); MIC [26]: 32 µg/mL (≈ 66.8 µM); MIC [27]: 0.125 µg/mL (≈ 0.261 µM); MIC [28]: 64 µg/mL (≈ 134 µM); MIC [29]: 32 µg/mL (≈ 66.8 µM); MIC [30]: 0.5 µg/mL (≈ 1.04 µM); MIC [31]: 64 µg/mL (≈ 134 µM); MIC [32]: 0.5 µg/mL (≈ 1.04 µM); MIC [33]: 32 µg/mL (≈ 66.8 µM); MIC [34]: 32 µg/mL (≈ 66.8 µM); MIC [35]: 0.125 µg/mL (≈ 0.261 µM); MIC [36]: 128 µg/mL (≈ 267 µM); MIC [37]: > 128 µg/mL; MIC [38]: > 128 µg/mL
